Assay results taken from ChEMBL document CHEMBL1275602, “Daptomycin is effective for treatment of experimental endocarditis due to methicillin-resistant and glycopeptide-intermediate Staphylococcus epidermidis” (Antimicrob Agents Chemother, 2010).
Converted amounts (≈) assume the structure as drawn. The source made the active and inactive calls.

What was measured:
[1] = system: Staphylococcus epidermidis; test: Antimicrobial activity against methicillin-resistant Staphylococcus epidermidis 375 by broth microdilution method; format: functional
In short: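 Broth microdilution in cation-adjusted Mueller-Hinton broth following CLSI procedures. MIC and MBC determined for each strain. For daptomycin the broth was adjusted to 50 μg/ml calcium.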

[2] = system: Staphylococcus epidermidis; test: Antimicrobial activity against glycopeptide-intermediate Staphylococcus epidermidis NRS6 by broth microdilution method; format: functional
In short: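 Broth microdilution in cation-adjusted Mueller-Hinton broth following CLSI procedures. MIC and MBC determined for each strain. For daptomycin the broth was adjusted to 50 μg/ml calcium. S. aureus ATCC 29213 served as the test control strain.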

[3] = system: Staphylococcus epidermidis; test: Bactericidal activity against methicillin-resistant Staphylococcus epidermidis 375 at 2 times MIC after 24 hrs by time kill analysis; format: functional, organism-based
In short: (§1)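 Time-kill in CAMHB. Overnight culture gave a final inoculum of 5 × 10^5 to 1 × 10^6 CFU/ml. […] Viable counts taken at 0, 4 and 24 h, with carryover removed by dilution. Bactericidal meant at least a 3-log10 CFU/ml fall at 24 h versus the inoculum. Run in duplicate.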

[4] = system: Staphylococcus epidermidis; test: Bactericidal activity against glycopeptide-intermediate Staphylococcus epidermidis NRS6 at 2 times MIC after 24 hrs by time kill analysis; format: functional, organism-based
In short: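 Time-kill in CAMHB with a starting inoculum of 5 × 10^5 to 1 × 10^6 CFU/ml from an overnight culture. […] Viable counts at 0, 4 and 24 h, with carryover handled by dilution. Bactericidal was defined as a ≥3-log10 CFU/ml fall at 24 h versus the inoculum. Run in duplicate.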

Oryctolagus cuniculus [5] = test: Cmin in rabbit at 10 mg/kg/day, iv; format: ADME, organism-based; parameters: route intravenous; settings: in vivo
In short: (§2)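 Rabbits given drug i.v. over 15 min by computer-controlled infusion pump, designed to reproduce human serum PK (6 or 10 mg/kg/day human-equivalent regimens). Mean trough and Cmax measured in serum.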

[6] = Cmax in rabbit at 10 mg/kg/day, iv; format: ADME, organism-based, Oryctolagus cuniculus; parameters: dose 10 mg/kg/day, route intravenous; settings: in vivo; in short: as §2
[7] = system: Staphylococcus epidermidis; test: Antimicrobial activity against methicillin-resistant Staphylococcus epidermidis 375 in acute infective endocarditis rabbit model assessed as sterile vegetation level at 6 mg/kg/day, iv after 48 hrs; format: functional
In short: (§3)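 New Zealand White rabbits (2 kg) with catheter-induced aortic valve endocarditis. Infected i.v. 48 h after catheter placement with 1 ml of about 1 × 10^9 CFU/ml. Bacteremia confirmed before therapy. Computer-controlled infusion via the vena cava simulated human PK for 48 h. Killed after 6 further half-lives. Vegetations cultured as log10 CFU/g; sterile meant no growth after one week. 15–17 animals per arm.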

[8] = system: Staphylococcus epidermidis; test: Antimicrobial activity against methicillin-resistant Staphylococcus epidermidis 375 in acute infective endocarditis rabbit model assessed as sterile vegetation level at 10 mg/kg/day, iv after 48 hrs; format: functional; in short: as §3
[9] = system: Staphylococcus epidermidis; test: Antimicrobial activity against glycopeptide-intermediate Staphylococcus epidermidis NRS6 in acute infective endocarditis rabbit model assessed as sterile vegetation level at 6 mg/kg/day, iv after 48 hrs; format: functional
In short: (§4)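 New Zealand White rabbits (2 kg) with catheter-induced aortic valve endocarditis were infected i.v. with 1 ml of about 1 × 10^9 CFU/ml 48 h after catheter placement. Dosing started 48 h after infection by computer-controlled i.v. infusion simulating human PK, given over 15 min for 48 h. Animals were killed after 6 half-lives. Vegetations were cultured and reported as log10 CFU/g. Sterile meant no growth, including 1-week broth culture. 15 to 17 animals per arm.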

[10] = system: Staphylococcus epidermidis; test: Antimicrobial activity against glycopeptide-intermediate Staphylococcus epidermidis NRS6 in acute infective endocarditis rabbit model assessed as sterile vegetation level at 10 mg/kg/day, iv after 48 hrs; format: functional; in short: as §4
[11] = system: Staphylococcus epidermidis; test: Antimicrobial activity against methicillin-resistant Staphylococcus epidermidis 375 in acute infective endocarditis rabbit model assessed as bacterial titer per gram of vegetation at 6 mg/kg/day, iv after 48 hrs; format: functional; in short: as §3
[12] = system: Staphylococcus epidermidis; test: Antimicrobial activity against glycopeptide-intermediate Staphylococcus epidermidis NRS6 in acute infective endocarditis rabbit model assessed as bacterial titer per gram of vegetation at 6 mg/kg/day, iv after 48 hrs; format: functional; in short: as §4
[13] = system: Staphylococcus epidermidis; test: Antimicrobial activity against methicillin-resistant Staphylococcus epidermidis 375 in acute infective endocarditis rabbit model assessed as bacterial titer per gram of vegetation at 10 mg/kg/day, iv after 48 hrs; format: functional; in short: as §3
[14] = system: Staphylococcus epidermidis; test: Antimicrobial activity against glycopeptide-intermediate Staphylococcus epidermidis NRS6 in acute infective endocarditis rabbit model assessed as bacterial titer per gram of vegetation at 10 mg/kg/day, iv after 48 hrs; format: functional; in short: as §4
[15] = system: Staphylococcus epidermidis; test: Antimicrobial activity against methicillin-resistant Staphylococcus epidermidis isolates; format: functional
[16] = Cmax in rabbit at 10 mg/kg, iv; settings: in vivo
[17] = system: Staphylococcus epidermidis; test: Bacteriostatic activity against methicillin-resistant Staphylococcus epidermidis 375 at 0.5 times MIC after 24 hrs by time kill analysis; format: functional, organism-based; in short: as §1
[18] = system: Staphylococcus epidermidis; test: Bacteriostatic activity against glycopeptide-intermediate Staphylococcus epidermidis NRS6 at 0.5 times MIC after 24 hrs by time kill analysis; format: functional, organism-based; in short: as §1
[19] = system: Staphylococcus epidermidis; test: Bactericidal activity against glycopeptide-intermediate Staphylococcus epidermidis NRS6 assessed as reduction in bacterial CFU at 2 times MIC after 24 hrs by time kill analysis; format: functional
[20] = system: Staphylococcus epidermidis; test: Antimicrobial activity against methicillin-resistant Staphylococcus epidermidis 375 in acute infective endocarditis rabbit model assessed as sterile vegetation level at 15 mg/kg, iv administered every 12 hrs measured after 48 hrs; format: functional; in short: as §3
[21] = system: Staphylococcus epidermidis; test: Antimicrobial activity against methicillin-resistant Staphylococcus epidermidis 375 in acute infective endocarditis rabbit model assessed as sterile vegetation level at 15 mg/kg, iv administered every 6 hrs measured after 48 hrs; format: functional; in short: as §3
[22] = system: Staphylococcus epidermidis; test: Antimicrobial activity against glycopeptide-intermediate Staphylococcus epidermidis NRS6 in acute infective endocarditis rabbit model assessed as sterile vegetation level at 15 mg/kg administered every 12 hrs, iv measured after 48 hrs; format: functional; in short: as §3
[23] = system: Staphylococcus epidermidis; test: Antimicrobial activity against methicillin-resistant Staphylococcus epidermidis 375 in acute infective endocarditis rabbit model assessed as bacterial titer per gram of vegetation at 15 mg/kg administered every 12 hrs, iv measured after 48 hrs; format: functional; in short: as §3
[24] = system: Staphylococcus epidermidis; test: Antimicrobial activity against glycopeptide-intermediate Staphylococcus epidermidis NRS6 in acute infective endocarditis rabbit model assessed as bacterial titer per gram of vegetation at 15 mg/kg administered every 12 hrs, iv measured after 48 hrs; format: functional; in short: as §3
[25] = system: Staphylococcus epidermidis; test: Antimicrobial activity against methicillin-resistant Staphylococcus epidermidis 375 in acute infective endocarditis rabbit model assessed as bacterial titer per gram of vegetation at 15 mg/kg administered every 6 hrs, iv measured after 48 hrs; format: functional; in short: as §3
[26] = system: Staphylococcus epidermidis; test: Bacteriostatic activity against methicillin-resistant Staphylococcus epidermidis 375 at MIC after 24 hrs by time kill analysis; format: functional, organism-based; in short: as §1
[27] = system: Staphylococcus epidermidis; test: Bacteriostatic activity against glycopeptide-intermediate Staphylococcus epidermidis NRS6 at MIC after 24 hrs by time kill analysis; format: functional, organism-based; in short: as §1
[28] = system: Staphylococcus epidermidis; test: Bacteriostatic activity against methicillin-resistant Staphylococcus epidermidis 375 at 2 times MIC after 24 hrs by time kill analysis; format: functional, organism-based; in short: as §1
[29] = system: Staphylococcus epidermidis; test: Bacteriostatic activity against glycopeptide-intermediate Staphylococcus epidermidis NRS6 at 2 times MIC after 24 hrs by time kill analysis; format: functional, organism-based; in short: as §1
Oryctolagus cuniculus [30] = test: Cmin in methicillin-resistant Staphylococcus epidermidis 375 infected rabbit at 60 mg/kg, iv; settings: in vivo

Question: For `CCCCCCCCCC(=O)N[C@@H](Cc1c[nH]c2ccccc12)C(=O)N[C@H](CC(N)=O)C(=O)N[C@@H](CC(=O)O)C(=O)N[C@@H]1C(=O)NCC(=O)N[C@@H](CCCN)C(=O)N[C@@H](CC(=O)O)C(=O)N[C@H](C)C(=O)N[C@@H](CC(=O)O)C(=O)NCC(=O)N[C@H](CO)C(=O)N[C@@H]([C@H](C)CC(=O)O)C(=O)N[C@@H](CC(=O)c2ccccc2N)C(=O)O[C@@H]1C`, which MBC [1] is on record?
Answer: 1 µg/mL (≈ 0.617 µM)

Question: What about the MIC [1] of the same compound?
Answer: 0.5 µg/mL (≈ 0.309 µM)

Question: And the MBC [2]?
Answer: 4 µg/mL (≈ 2.47 µM)

Question: And the MIC [2]?
Answer: 2 µg/mL (≈ 1.23 µM)

Question: What about the Activity [3] of the same compound?
Answer: Active

Question: What about the Activity [4] of the same compound?
Answer: Active

Question: What about the Cmin (Oryctolagus cuniculus [5]) of the same compound?
Answer: 18.04 µg/mL

Question: What about the Cmax [6] of the same compound?
Answer: 146 µg/mL

Question: And the Activity [7]?
Answer: 60%

Question: What about the Activity [8] of the same compound?
Answer: 73%

Question: And the Activity [9]?
Answer: 6%

Question: And the Activity [10]?
Answer: 0%

Question: What about the log10cfu [11] of the same compound?
Answer: 0

Question: And the log10cfu [12]?
Answer: 3.7

Question: What about the log10cfu [13] of the same compound?
Answer: 0

Question: And the log10cfu [14]?
Answer: 3.9

Question: What about the MIC [15] of the same compound?
Answer: ≥ 2 µg/mL

Question: What about the Cmax [16] of the same compound?
Answer: 146 µg/mL

Question: What does the source list for `CO[C@H]1/C=C/O[C@@]2(C)Oc3c(C)c(O)c4c(O)c(c(/C=N/N5CCN(C)CC5)c(O)c4c3C2=O)NC(=O)/C(C)=C\C=C\[C@H](C)[C@H](O)[C@@H](C)[C@@H](O)[C@@H](C)[C@H](OC(C)=O)[C@@H]1C` [RIFAMPIN]?
Answer: MBC [2]: > 0.25 µg/mL; MIC [2]: 0.008 µg/mL (≈ 0.00972 µM)

Question: Which results are given for `CN[C@H](CC(C)C)C(=O)N[C@H]1C(=O)N[C@@H](CC(N)=O)C(=O)N[C@H]2C(=O)N[C@H]3C(=O)N[C@H](C(=O)N[C@H](C(=O)O)c4cc(O)cc(O)c4-c4cc3ccc4O)[C@H](O)c3ccc(c(Cl)c3)Oc3cc2cc(c3O[C@@H]2O[C@H](CO)[C@@H](O)[C@H](O)[C@H]2O[C@H]2C[C@](C)(N)[C@H](O)[C@H](C)O2)Oc2ccc(cc2Cl)[C@H]1O` [VANCOMYCIN]?
Answer: MBC [1]: 4 µg/mL (≈ 2.76 µM); MBC [2]: 16 µg/mL (≈ 11 µM); MIC [2]: 8 µg/mL (≈ 5.52 µM); Activity [17]: Active; Activity [18]: Active; fold change (FC) [19]: 2.8; Activity [20]: 19%; Activity [21]: 33%; Activity [22]: 0%; log10cfu [23]: 2; log10cfu [24]: 7.1; log10cfu [25]: 2; Activity [26]: Active; Activity [27]: Active; Activity [28]: Active; Activity [29]: Active; Cmin (Oryctolagus cuniculus [30]): 20 µg/mL

Question: Which MIC [2] does the source give for GENTAMICIN here?
Answer: 64 µg/mL
